Data on two compounds can be found in ChEMBL document CHEMBL5674883, “The Heterochromatin Landscape in Migrating Cells and the Importance of H3K27me3 for Associated Transcriptome Alterations” (Cells, 2018).

Each structure is given as a SMILES string.

Common to all, as to format: cell-based
Assay [1] deals with Histone-lysine N-methyltransferase EZH2 (Mus musculus) (UniProt Q61188). The assay can be described thus: Inhibition of EZH2 in mouse B16-F1 migrating cells assessed as fold change in H3K27me3-buffered regulated Gm28989-mRNA expression at 3 uM measured by […] analysis relative to control cells. In outline:
(§1)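 Confluent B16-F1 cells on fibronectin-coated plates, cultured at 37 °C and 7% CO2, were scratched at multiple sites to induce migration. They were then held 3 h in growth medium containing 3 µM GSK343, with the inhibitor added 3 h before lysis. Unscratched cells served as controls. Poly A mRNA was analysed by RNA-seq (n=3 GSK343, n=5 controls). Linear models removed batch effects, and buffered genes were those altered only under GSK343 (FDR <0.05, fold change >1.3).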

Assay [2] has the same target. The assay can be described thus: Inhibition of EZH2 in mouse B16-F1 migrating cells assessed as fold change in H3K27me3-buffered regulated Rhbdf2-mRNA expression at 3 uM measured by […] analysis relative to control cells. In outline:
as §1

For assay [3] the target is unchanged. The assay can be described thus: Inhibition of EZH2 in mouse B16-F1 migrating cells assessed as fold change in H3K27me3-buffered regulated Synm-mRNA expression at 3 uM measured by […] analysis relative to control cells. In outline:
(§2)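 Confluent B16-F1 cells on fibronectin-coated plates were scratched at multiple sites, washed once with DMEM and left to migrate 3 h in growth medium (37 °C, 7% CO2); unscratched cells served as control. GSK343 (3 µM) was added 3 h before lysis. Poly A mRNA was sequenced (RNA-seq), with 5 replicates for untreated and 3 for treated cells. Differential expression was called by linear model with batch correction, at FDR <0.05 and fold change ≥1.3.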

Assay [4] shares this target. The assay can be described thus: Inhibition of EZH2 in mouse B16-F1 migrating cells assessed as fold change in H3K27me3-buffered regulated 4930503L19Rik-mRNA expression at 3 uM measured by […] analysis relative to control cells. In outline:
as §1

The target is the same in assay [5]. Kind of assay: Inhibition of EZH2 in mouse B16-F1 migrating cells assessed as fold change in H3K27me3-buffered regulated Slc26a2-mRNA expression at 3 uM measured by […] analysis relative to control cells. In outline:
as §2

The target is the same in assay [6]. Kind of assay: Inhibition of EZH2 in mouse B16-F1 migrating cells assessed as fold change in H3K27me3-independent regulated Serpinb8-mRNA expression at 3 uM measured by […] analysis relative to control cells. In outline: as §2
The target is the same in assay [7]. The assay can be described thus: Inhibition of EZH2 in mouse B16-F1 migrating cells assessed as fold change in H3K27me3-buffered regulated Hs3st1-mRNA expression at 3 uM measured by […] analysis relative to control cells. In outline:
as §1

The target is the same in assay [8]. Kind of assay: Inhibition of EZH2 in mouse B16-F1 migrating cells assessed as fold change in H3K27me3-independent regulated Maff-mRNA expression at 3 uM measured by […] analysis relative to control cells. In outline: as §2
Assay [9] shares this target. Kind of assay: Inhibition of EZH2 in mouse B16-F1 migrating cells assessed as fold change in H3K27me3-independent regulated Nr4a3-mRNA expression at 3 uM measured by ChIP-seq analysis relative to control cells. In outline:
as §2

For assay [10] the target is unchanged. The assay can be described thus: Inhibition of EZH2 in mouse B16-F1 migrating cells assessed as fold change in H3K27me3-buffered regulated Pygm-mRNA expression at 3 uM measured by […] analysis relative to control cells. In outline:
as §1

For assay [11] the target is unchanged. The assay can be described thus: Inhibition of EZH2 in mouse B16-F1 migrating cells assessed as fold change in H3K27me3-dependent regulated Espnl-mRNA expression at 3 uM measured by […] analysis relative to control cells. In outline:
as §2

The target of assay [12] is T1, RNA polymerase II (Mus musculus) (UniProt P08775+Q8CFI7+P97760+A0A3Q4L2S8+Q80UW8+P61219+P62488+Q923G2+P60898+O08740+Q63871+P62876). The assay can be described thus: Inhibition of RNA polymerase II in mouse B16-F1 migrating cells assessed as fold change in Psip1-RNA stability at 0.1 mM measured by […] analysis relative to control cells.
The target of assay [13] is T1, RNA polymerase II (Mus musculus). Kind of assay: Inhibition of RNA polymerase II in mouse B16-F1 migrating cells assessed as fold change in Ikzf4-RNA stability at 0.1 mM measured by ChIP-seq analysis relative to control cells.
Assay [14] shares this target. Kind of assay: Inhibition of RNA polymerase II in mouse B16-F1 migrating cells assessed as fold change in Cbx1-RNA stability at 0.1 mM measured by […] analysis relative to control cells.
Assay [15] has the same target. Kind of assay: Inhibition of RNA polymerase II in mouse B16-F1 migrating cells assessed as fold change in Otud6b-RNA stability at 0.1 mM measured by […] analysis relative to control cells.
The target is the same in assay [16]. Kind of assay: Inhibition of RNA polymerase II in mouse B16-F1 migrating cells assessed as fold change in Grhpr-RNA stability at 0.1 mM measured by ChIP-seq analysis relative to control cells.
The target is the same in assay [17]. The assay can be described thus: Inhibition of RNA polymerase II in mouse B16-F1 migrating cells assessed as fold change in Lgals3-RNA stability at 0.1 mM measured by ChIP-seq analysis relative to control cells.
Assay [18] has the same target. Kind of assay: Inhibition of RNA polymerase II in mouse B16-F1 migrating cells assessed as fold change in Kdelr1-RNA stability at 0.1 mM measured by ChIP-seq analysis relative to control cells. In outline: (§3)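 Mouse B16-F1 melanoma cells grown to confluence on fibronectin in DMEM/10% FCS at 37 °C, 7% CO2. Migration induced by multiple scratches and 3 h incubation; unscratched controls. DRB 0.1 mM added 3 h before lysis. RNA from poly A-selected mRNA was sequenced (RNA-seq, three replicates per DRB group). Fold change computed for DRB-treated migrating vs DRB-treated control cells; cutoffs fold change >1.3, FDR <0.05.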

Assay [19] has the same target. The assay can be described thus: Inhibition of RNA polymerase II in mouse B16-F1 migrating cells assessed as fold change in Alkbh2-RNA stability at 0.1 mM measured by […] analysis relative to control cells.
For assay [20] the target is unchanged. Kind of assay: Inhibition of RNA polymerase II in mouse B16-F1 migrating cells assessed as fold change in Cd2ap-RNA stability at 0.1 mM measured by […] analysis relative to control cells. In outline:
as §3

For assay [21] the target is unchanged. Kind of assay: Inhibition of RNA polymerase II in mouse B16-F1 migrating cells assessed as fold change in Bcap29-RNA stability at 0.1 mM measured by […] analysis relative to control cells.
For assay [22] the target is unchanged. The assay can be described thus: Inhibition of RNA polymerase II in mouse B16-F1 migrating cells assessed as fold change in Nrp1-RNA stability at 0.1 mM measured by […] analysis relative to control cells.
For assay [23] the target is unchanged. Kind of assay: Inhibition of RNA polymerase II in mouse B16-F1 migrating cells assessed as fold change in Bpnt1-RNA stability at 0.1 mM measured by […] analysis relative to control cells.
Assay [24] has the same target. The assay can be described thus: Inhibition of RNA polymerase II in mouse B16-F1 migrating cells assessed as fold change in Ndrg1-RNA stability at 0.1 mM measured by ChIP-seq analysis relative to control cells.

Chain of Histone-lysine N-methyltransferase EZH2 (Mus musculus) (Q61188 whole entry): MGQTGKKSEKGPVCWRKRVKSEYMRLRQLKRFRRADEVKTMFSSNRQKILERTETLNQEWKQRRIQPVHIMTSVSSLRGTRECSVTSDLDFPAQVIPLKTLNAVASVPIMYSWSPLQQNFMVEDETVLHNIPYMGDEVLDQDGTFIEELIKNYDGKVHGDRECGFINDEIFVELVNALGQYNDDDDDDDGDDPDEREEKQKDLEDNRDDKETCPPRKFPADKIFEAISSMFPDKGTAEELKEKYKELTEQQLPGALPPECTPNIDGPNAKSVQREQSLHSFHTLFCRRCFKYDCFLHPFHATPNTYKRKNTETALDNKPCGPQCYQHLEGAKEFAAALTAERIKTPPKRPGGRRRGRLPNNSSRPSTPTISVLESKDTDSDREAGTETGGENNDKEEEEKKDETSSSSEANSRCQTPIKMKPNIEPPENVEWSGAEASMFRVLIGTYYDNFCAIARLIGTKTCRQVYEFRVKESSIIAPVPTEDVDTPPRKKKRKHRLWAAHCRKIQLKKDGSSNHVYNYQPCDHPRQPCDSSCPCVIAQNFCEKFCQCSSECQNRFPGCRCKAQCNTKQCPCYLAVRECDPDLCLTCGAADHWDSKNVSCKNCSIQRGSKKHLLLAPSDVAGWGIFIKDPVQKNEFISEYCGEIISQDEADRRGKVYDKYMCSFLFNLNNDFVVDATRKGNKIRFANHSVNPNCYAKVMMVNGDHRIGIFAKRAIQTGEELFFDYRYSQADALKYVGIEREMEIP

With `CCCc1cc(C)[nH]c(=O)c1CNC(=O)c1cc(-c2ccnc(N3CCN(C)CC3)c2)cc2c1cnn2C(C)C`, the log2FC in assay [1] was 1.08; in assay [2], -0.57; in [3], 1.06; in [4], -0.64; in assay [5], 0.38; in [6], 0.81. Besides, the log2FC in assay [7] was 0.78; in [8], 0.76; in [9], 0.74; in assay [10], 0.85; in assay [11], 0.55.
With `OC[C@H]1O[C@@H](n2cnc3cc(Cl)c(Cl)cc32)[C@H](O)[C@@H]1O`, the log2FC in assay [12] was -0.83; in [13], 0.93; in [14], -0.56; in [15], -0.6; in assay [16], 1.02; in assay [17], 0.95. Moreover, the log2FC in assay [18] is 0.4; in [19], 0.66; in assay [20] it was -0.57; in [21], -0.48; in assay [22] it was -0.73; in [23] it was -0.48. The log2FC in assay [24] is 0.7.
